Data reported in ChEMBL document CHEMBL3797115, “Design and synthesis of peptide conjugates of phosphoramide mustard as prodrugs activated by prostate-specific antigen” (Bioorg Med Chem, 2016).
pIC50: −log10 of the molar value. Starred links: 1 amine or outer side, 2 acyl side, 3 side chain; linkers in the order of their positions; H or OH if unused. Non-standard residues stand in square brackets, D forms with d. Residues, ends and D or L forms follow the SMILES beside them. *: point of attachment. X1 = NP(=O)(OCc1c(F)c(F)c(N*)c(F)c1F)N(CCCl)CCCl; X3 = NP(=O)(OCc1c(F)cc(N*)cc1F)N(CCCl)CCCl; X2 = NP(=O)(OCc1ccc(N*)c(F)c1)N(CCCl)CCCl; X5 = NP(=O)(OCc1ccc(N*)cc1F)N(CCCl)CCCl; X4 = NP(=O)(OCc1ccc(N*)cc1)N(CCCl)CCCl; Glutaryl = O=C(CCCC(=O)[*:2])[*:1]; Hyp = O=C(O)[C@@H]1C[C@@H](O)CN1; Chg = N[C@H](C(=O)O)C1CCCCC1

Key:
[1] = molecular target: T1, Prostate-specific antigen (Homo sapiens, UniProt P07288); assay: Prodrug activation assessed as prostate specific antigen (unknown origin)-mediated drug metabolism in Tris/HCl buffer pH 8 at 0.16 mM by HPLC analysis; assay type: ADME; conditions: pH 8, 160 µM, TDE = time-dependent effect
T1 sequence (P07288 whole entry): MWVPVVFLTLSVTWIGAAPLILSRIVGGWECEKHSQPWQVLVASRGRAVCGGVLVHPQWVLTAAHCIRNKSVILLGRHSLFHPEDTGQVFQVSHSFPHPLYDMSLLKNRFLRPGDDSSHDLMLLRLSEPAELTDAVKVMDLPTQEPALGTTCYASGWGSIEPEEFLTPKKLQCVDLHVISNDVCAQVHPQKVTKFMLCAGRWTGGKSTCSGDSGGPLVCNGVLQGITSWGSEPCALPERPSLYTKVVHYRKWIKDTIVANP
Summary of the method: (§1)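 Purified PSA with substrate at 1:100 enzyme/substrate molar ratio, 37 °C, Tris/HCl pH 8.0 with 10 mM CaCl2 and 0.1% Tween-20. Substrate stocks 10 mM in DMSO. Aliquots taken at intervals, quenched with 20% acetonitrile, frozen, then analysed by HPLC for substrate loss. Cleavage site after Gln confirmed by LC/MS.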

[2] = Half life in Tris buffer pH 8 at 100 uM by HPLC analysis; assay type: ADME
Summary of the method: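 Conjugate at 100 µM incubated at 37 °C in 50 mM Tris/HCl pH 8.0 with 10 mM CaCl2 and 0.1% Tween-20, without enzyme. Loss of conjugate followed over time by HPLC to give half-life.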

[3] = molecular target: T1, Prostate-specific antigen; assay: Prodrug activation assessed as prostate specific antigen (unknown origin)-mediated drug metabolism in Tris/HCl buffer pH 8 at 100 uM measured as half life by HPLC analysis; assay type: ADME; conditions: pH 8, 100 µM; summary of the method: as §1
[4] = Antiproliferative activity against human DU145 cells after 72 hrs by MTT assay; assay type: functional, cell-based; conditions: DU-145, 72 h
Summary of the method: (§2)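 LNCaP (PSA-producing) and DU145 (non-PSA) cells grown in RPMI 1640 with 10% FBS; 7500 LNCaP or 500 DU145 cells/well, grown 48 h. Medium then switched to serum-free RPMI with 2% TCM, no phenol red. Conjugates 0.01–100 µM for 72 h; medium alone as negative control. MTT 4 h at 37 °C, read at 570 nm; IC50 interpolated from percent of control growth.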

LNCaP = assay: Antiproliferative activity against human LNCAP cells expressing prostate specific antigen after 72 hrs by MTT assay; assay type: functional, cell-based; summary of the method: as §2
[5] = molecular target: T1, Prostate-specific antigen; assay: Prodrug activation assessed as prostate specific antigen (unknown origin)-mediated drug metabolism in Tris/HCl buffer at pH 8 measured after 2 hrs by HPLC analysis; assay type: ADME; conditions: pH 8, 2 h; summary of the method: as §1

Row | SMILES | Drug metabolism [1] | half-life at 100 µM [2] [h] | t1/2 [3] [h] | pIC50 [4] | pIC50 (LNCaP) | Drug metabolism [5]
1 | C[C@H](NC(=O)[C@@H]1C[C@@H](O)CN1C(=O)CCCC(=O)O)C(=O)N[C@@H](CO)C(=O)N[C@H](C(=O)N[C@@H](CCC(N)=O)C(=O)Nc1c(F)c(F)c(COP(N)(=O)N(CCCl)CCCl)c(F)c1F)C1CCCCC1 (some centres undefined) (Glutaryl-[Hyp]AS[Chg]Q-X1) | tde | 178 | 1.1 | < 4.00 | < 4.00 | 
2 | C[C@H](NC(=O)[C@@H]1C[C@@H](O)CN1C(=O)CCCC(=O)O)C(=O)N[C@@H](CO)C(=O)N[C@H](C(=O)N[C@@H](CCC(N)=O)C(=O)Nc1ccc(COP(N)(=O)N(CCCl)CCCl)cc1)C1CCCCC1 (some centres undefined) (Glutaryl-[Hyp]AS[Chg]Q-X4) | tde | 46 | 2.1 | 4.46 | 4.96 | 
3 | C[C@H](NC(=O)[C@@H]1C[C@@H](O)CN1C(=O)CCCC(=O)O)C(=O)N[C@@H](CO)C(=O)N[C@H](C(=O)N[C@@H](CCC(N)=O)C(=O)Nc1ccc(COP(N)(=O)N(CCCl)CCCl)c(F)c1)C1CCCCC1 (some centres undefined) (Glutaryl-[Hyp]AS[Chg]Q-X5) | tde | 105 | 0.93 | < 4.00 | 5.28 | 
4 | C[C@H](NC(=O)[C@@H]1C[C@@H](O)CN1C(=O)CCCC(=O)O)C(=O)N[C@@H](CO)C(=O)N[C@H](C(=O)N[C@@H](CCC(N)=O)C(=O)Nc1ccc(COP(N)(=O)N(CCCl)CCCl)cc1F)C1CCCCC1 (some centres undefined) (Glutaryl-[Hyp]AS[Chg]Q-X2) | tde | 465 | 0.65 | < 4.00 | 4.54 | 
5 | COc1cccc2c1C(=O)c1c(O)c3c(c(O)c1C2=O)C[C@](O)(C(=O)CO)C[C@H]3O[C@@H]1C[C@@H](NC(=O)[C@@H](CC(C)C)NC(=O)[C@@H](CO)NC(=O)[C@@H](CCC(N)=O)NC(=O)[C@H](NC(=O)[C@@H](CO)NC(=O)[C@@H](C)NC(=O)[C@@H]2C[C@@H](O)CN2C(=O)CCCC(=O)O)C2CCCCC2)[C@@H](O)[C@@H](C)O1 (stereo in doubt) |  |  | 0.6 | < 4.00 | 5.96 | metabolite_detected
6 | C[C@H](NC(=O)[C@@H]1C[C@@H](O)CN1C(=O)CCCC(=O)O)C(=O)N[C@@H](CO)C(=O)N[C@H](C(=O)N[C@@H](CCC(N)=O)C(=O)Nc1cc(F)c(COP(N)(=O)N(CCCl)CCCl)c(F)c1)C1CCCCC1 (some centres undefined) (Glutaryl-[Hyp]AS[Chg]Q-X3) | tde | 131 | 1.7 | < 4.00 | 4.70 | 
